The source of these data is ChEMBL document CHEMBL5034049, “Flavonol-Based Carbon Monoxide Delivery Molecule with Endoplasmic Reticulum, Mitochondria, And Lysosome Localization” (ACS Med Chem Lett, 2022).

Data set [1] concerns RAW264.7. Put plainly: Cytotoxicity against mouse RAW264.7 cells assessed as reduction in cell viability incubated for 24 hrs under dark condition by MTT assay. The class given is cell-based. Conditions: RAW264.7, 24 h.
Data set [2] is described as follows: Drug uptake in lysosome of human A549 cells at 25 uM measured after 1 hr by LysoTracker Red based confocal microscopic analysis. Conditions: a549, 1 h. The class given is ADME, subcellular.
A short description of data set [3]: Drug uptake in human A549 cells at 1 uM after 4 hrs by Hoechst 33342 staining based fluorescence microscopic analysis. Conditions: a549, 4 h.
Data set [4] can be described thus: Drug uptake in mitochondria of human A549 cells at 25 uM measured after 1 hr by MitoTracker Deep Red based confocal microscopic analysis. The class given is ADME. Conditions: a549, 1 h.
Data set [5] relates to A549. As to the kind of experiment: Cytotoxicity against human A549 cells assessed as reduction in cell viability incubated for 24 hrs under dark condition by MTT assay. Format: cell-based. To be noted: A549, 24 h.
Data set [6] in a line: Drug uptake in mouse RAW264.7 cells at 5 uM after 4 hrs by Hoechst 33258 staining based fluorescence microscopic analysis. Conditions: raw264.7, 4 h. Format: ADME, cell-based.
The test system of data set [7] is A549. Put plainly: Cytotoxicity against human A549 cells assessed as reduction in cell viability up to 100 uM incubated for 24 hrs under dark condition by MTT assay. Conditions: a549, 24 h. Format: cell-based.
In data set [8] the test system is HFL1. Put plainly: Cytotoxicity against human HFL1 cells assessed as reduction in cell viability up to 100 uM incubated for 24 hrs under dark condition by MTT assay. Format: cell-based. To be noted: hfl1, 24 h. (In general: Formazan colour is commonly taken as a measure of viable cells.)
Data set [9] can be described thus: Drug uptake in human HFL1 cells at 1 uM after 4 hrs by Hoechst 33258 staining based fluorescence microscopic analysis. To be noted: hfl1, 4 h. Format: ADME, cell-based.
Data set [10] concerns RAW264.7. Put plainly: Antiinflammatory activity against LPS-stimulated mouse RAW264.7 cells assessed as inhibition of TNF-alpha production incubated for 4 hrs followed by illumination with blue LED array for 1 hr and later incubated for 6 hrs under dark conditions followed by LPS stimulation for 1 hr by ELISA. The class given is functional, cell-based. Conditions: time 12.0 hrs. The essentials:
(§1)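 TNF-α suppression in RAW 264.7 macrophages challenged with LPS. Dark and illuminated treatments run as independent experiments. Mean ± SEM from three independent experiments, compared with the LPS positive control and with the matching non-illuminated treatment.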

The subject of data set [11] is A549. Put plainly: Cytotoxicity against human A549 cells assessed as inhibition of cell viability preincubated under visible light-induced CO release condition for 1 hr followed by incubation with drug for 23 hrs by MTT assay. The class given is functional, cell-based.
Data set [12] can be described thus: Drug uptake in endoplasmic reticulum of human A549 cells at 25 uM measured after 1 hr by ER-Tracker Red based confocal microscopic analysis. Format: ADME. To be noted: a549, 1 h. The essentials:
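A549 cells treated 1 h at 25 μM (vehicle 0.4% DMSO), then counterstained with Hoechst 33342 and ER-Tracker Red. Imaged by confocal microscopy. Overlap given as Pearson's colocalization coefficient, mean ± SEM over 27 cells examined individually across three separate experiments. Line intensity profiles of regions of interest taken over 20 μm.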

Data set [13] concerns RAW264.7. Put plainly: Antiinflammatory activity against LPS-stimulated mouse RAW264.7 cells assessed as inhibition of TNF-alpha production at 40 nM incubated for 10 hrs under dark conditions followed by LPS stimulation for 1 hr by ELISA. Format: functional, cell-based. To be noted: time 11.0 hrs. The essentials: as §1
Data set [14] can be described thus: Drug uptake in human A549 cells assessed as clustering of emission at 1 uM after 1 hr by confocal microscopy. The class given is ADME, cell-based. To be noted: a549, 1 h. In a few lines:
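A549 cells exposed 1 h at 1 μM with a media control. Hoechst nuclear counterstain. Confocal imaging at 63×, compound emission read in the green channel.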

For data set [15], the system named is RAW264.7. As to the kind of experiment: Cytotoxicity against mouse RAW264.7 cells assessed as reduction in cell viability up to 100 uM incubated for 24 hrs under dark condition by MTT assay. The class given is cell-based. Conditions: raw264.7, 24 h.
Data set [16] relates to HFL1. As to the kind of experiment: Cytotoxicity against human HFL1 cells assessed as reduction in cell viability incubated for 24 hrs under dark condition by MTT assay. The class given is cell-based. To be noted: HFL1, 24 h.

Calls of active or inactive are those of the source. The rule behind the calls is not given here.

One may read the IC50 as the concentration at which inhibition is half-maximal. Turning to `CCN(CC)c1ccc(-c2oc3cc4ccccc4cc3c(=O)c2O)cc1`, the IC50 in the data set on RAW264.7 [1] was 67.2 µM; in the data set on A549 [5] it was above 100 µM; in the data set on A549 [11], 10.7 µM. Besides, the Drug uptake result in data set [2], in data set [3], in [4], in [6], in data set [9] and in data set [12] was “Active” in each case. The Drug uptake entry in data set [14] is “Active”. Also, the Activity entry in the data set on A549 [7] and in the data set with HFL1 [8] was “Non-Toxic” throughout. Further, the result in the data set on RAW264.7 [10] and with RAW264.7 [13] was Active.

`CCN(CC)c1ccc(C(=O)Oc2cc3ccccc3cc2C(=O)O)cc1`: the Activity entry with A549 [7], in the data set with HFL1 [8] and in the data set with RAW264.7 [15] was “Non-Toxic” throughout.

On to `O=C(NCC[P+](c1ccccc1)(c1ccccc1)c1ccccc1)c1ccc(-c2oc3cc4ccccc4cc3c(=O)c2O)cc1`, for which the IC50 in the data set with A549 [5] turned out to be 14.1 µM; with A549 [11], 4.6 µM.

Turning to `O=c1c(O)c(-c2ccccc2)oc2cc3ccccc3cc12`, the IC50 in the data set with RAW264.7 [1] came to 47.7 µM; in the data set on HFL1 [16], 65.1 µM; in the data set on A549 [5], 80.2 µM; in the data set on A549 [11], 76.1 µM. In addition, the result in the data set on RAW264.7 [10] was Active.

In the case of `O=C(Oc1cc2ccccc2cc1C(=O)O)c1ccccc1`, the Activity entry in the data set with A549 [7], in the data set on HFL1 [8] and in the data set with RAW264.7 [15] was “Non-Toxic” each time.
